This note sets out measurements from ChEMBL document CHEMBL4177657, “Structure-activity relationships of 2-substituted phenyl-N-phenyl-2-oxoacetohydrazonoyl cyanides as novel antagonists of exchange proteins directly activated by cAMP (EPACs)” (Bioorg Med Chem Lett, 2017).

As usually defined, the IC50 is the concentration needed to halve the response being measured.

In assay [1] the target is T1, Rap guanine nucleotide exchange factor 3 (Homo sapiens) (UniProt O95398).
T1 sequence (whole entry): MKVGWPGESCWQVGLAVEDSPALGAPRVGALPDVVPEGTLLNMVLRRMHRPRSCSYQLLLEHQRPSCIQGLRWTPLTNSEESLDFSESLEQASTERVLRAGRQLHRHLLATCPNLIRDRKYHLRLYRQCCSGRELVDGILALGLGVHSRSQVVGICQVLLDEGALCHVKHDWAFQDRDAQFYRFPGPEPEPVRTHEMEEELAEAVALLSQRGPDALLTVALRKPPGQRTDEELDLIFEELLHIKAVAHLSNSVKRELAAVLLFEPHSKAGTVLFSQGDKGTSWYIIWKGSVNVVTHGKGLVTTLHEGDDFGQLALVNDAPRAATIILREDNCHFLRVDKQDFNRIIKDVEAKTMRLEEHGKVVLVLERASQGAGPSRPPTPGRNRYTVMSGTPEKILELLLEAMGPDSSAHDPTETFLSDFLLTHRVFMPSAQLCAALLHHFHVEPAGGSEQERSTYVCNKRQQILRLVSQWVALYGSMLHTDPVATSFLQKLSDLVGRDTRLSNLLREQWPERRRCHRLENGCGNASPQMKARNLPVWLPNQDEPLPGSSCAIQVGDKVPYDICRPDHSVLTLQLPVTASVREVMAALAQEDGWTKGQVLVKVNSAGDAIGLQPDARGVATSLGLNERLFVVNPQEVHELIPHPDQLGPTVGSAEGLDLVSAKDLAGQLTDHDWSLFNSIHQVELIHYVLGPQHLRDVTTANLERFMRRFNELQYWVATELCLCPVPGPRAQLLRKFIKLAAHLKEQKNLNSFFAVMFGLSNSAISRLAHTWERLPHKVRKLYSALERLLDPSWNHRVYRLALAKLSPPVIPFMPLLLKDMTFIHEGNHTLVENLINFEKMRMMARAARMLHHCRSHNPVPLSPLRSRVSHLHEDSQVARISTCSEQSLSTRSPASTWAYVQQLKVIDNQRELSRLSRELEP
Put plainly: (§1) Antagonist activity at recombinant full length EPAC1 (unknown origin) assessed as inhibition of cAMP-mediated Rap1b-BODIPY GDP nucleotide exchange activity. In outline:
(§2)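 Guanine nucleotide exchange on Rap1b loaded with BODIPY-GDP (Rap1b-bGDP), catalysed by EPAC1 in the presence of 20 μM cAMP. Inhibitor is tested over a dose range. GEF activity is expressed as a normalized reaction rate constant, and IC50 is taken from the dose-response curves. Values are mean ± SE, n = 3.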

Assay [2] addresses T2, Rap guanine nucleotide exchange factor 3 (Homo sapiens, UniProt O95398).
T2 sequence (O95398 whole entry): T1 sequence (whole entry)
The assay is described as §1. The method in brief: as §2

Assay [3] has as its target Rap guanine nucleotide exchange factor 4 (Homo sapiens, UniProt Q8WZA2). Description: Antagonist activity at recombinant full length EPAC2 (unknown origin) assessed as inhibition of cAMP-mediated Rap1b-BODIPY GDP nucleotide exchange activity. The method in brief:
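Guanine nucleotide exchange on Rap1b loaded with bGDP, catalysed by EPAC2 in the presence of 20 μM cAMP and run across a compound dose range. Relative GEF activity is expressed as the normalized reaction rate constant.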

In the case of `CC(C)(C)c1cc(C(=O)/C(C#N)=N/Nc2cccc(Cl)c2)no1`, the inhibition entry in assay [1] and in assay [3] was “Dose-dependent effect” in each case. The IC50 in assay [2] fell in the range of 9.1 to 10.8 µM; in assay [3] it was 4.4 to 8.9 µM.
For the molecule `C[C@@H]1CCc2c(cc(Br)c(F)c2Br)N1C=O`, the values for the IC50 in assay [2] and in assay [3] were 5.5 µM and 17 µM, respectively.
